How the values were obtained:
B2 bradykinin receptor = molecular target: T1, B2 bradykinin receptor (Homo sapiens, UniProt P30411); assay: Agonist activity at bradykinin B2 receptor (unknown origin)
T1 sequence (P30411 whole entry): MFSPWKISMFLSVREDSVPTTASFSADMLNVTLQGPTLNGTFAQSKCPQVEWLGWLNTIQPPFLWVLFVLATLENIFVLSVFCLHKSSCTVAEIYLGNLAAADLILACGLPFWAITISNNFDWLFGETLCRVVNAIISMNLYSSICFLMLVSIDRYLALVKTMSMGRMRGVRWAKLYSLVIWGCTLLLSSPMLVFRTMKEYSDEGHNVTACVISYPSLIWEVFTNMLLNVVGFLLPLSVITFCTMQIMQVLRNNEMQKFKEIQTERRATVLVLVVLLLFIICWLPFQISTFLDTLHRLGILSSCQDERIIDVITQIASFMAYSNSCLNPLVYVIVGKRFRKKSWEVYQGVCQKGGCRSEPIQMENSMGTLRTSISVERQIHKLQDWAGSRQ

MCF7 = assay: Antiproliferative activity against human MCF7 cells assessed as cell viability after 24 hrs; type: functional, cell-based; settings: MCF7, 24 h
In short: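 MCF-7 cells (ATCC) kept in DMEM with 10% FBS, 1.0 mM pyruvate, 2 mM L-glutamine and penicillin at 37 °C, 5% CO2. Cells grown to 60–70% confluence, then given fresh medium and compound (DMSO stock diluted in medium) at 0–200 μM for 24 h with serum. Surviving cells counted manually. IC50 from a non-linear fit of % living cells vs log concentration. Triplicate, mean ± SD.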

MDA-MB-231 = assay: Antiproliferative activity against human MDA-MB-231 cells assessed as cell viability after 24 hrs; type: functional, cell-based; settings: MDA-MB-231, 24 h

`COc1nc2c(OCc3c(Cl)ccc(N(C)C(=O)CNC(=O)/C=C/c4ccc(NC(C)=O)nc4)c3Cl)cccc2n1Cc1ccccn1` was tested, and the IC50 (B2 bradykinin receptor) was 0.00068 µM.
`CNC(=O)c1ccc(/C=C/C(=O)O)cc1` gave an IC50 (MCF7) of 2.12 µM and an IC50 (MDA-MB-231) of 86 µM.
Compound `Cc1cc(OCc2ccccn2)c2cccc(O)c2n1` has an IC50 (MCF7) of 0.16 µM and an IC50 (MDA-MB-231) of 450 µM.
Compound `CC1=C(/C=C/C(C)=C/C=C/C(C)=C/C(=O)NCC(=O)N(C)c2ccc(Cl)c(COc3cccc4c(OCc5ccccn5)cc(C)nc34)c2Cl)C(C)(C)CCC1` has an IC50 (MCF7) of 65 µM and an IC50 (MDA-MB-231) of 193 µM.
Work on `COc1cc(/C=C/C(=O)NCC(=O)N(C)c2ccc(Cl)c(COc3cccc4c(OCc5ccccn5)cc(C)nc34)c2Cl)ccc1O` yielded an IC50 (MCF7) of 0.33 µM and an IC50 (MDA-MB-231) of 5.9 µM.
`CN(C(=O)CN1C(=O)c2ccccc2C1=O)c1ccc(Cl)c(CO)c1Cl` was tested, and the IC50 (MCF7) was 53 µM and the IC50 (MDA-MB-231) was 0.78 µM.
`Cc1cc(OCc2ccccn2)c2cccc(N)c2n1` showed an IC50 (MCF7) of 0.86 µM and an IC50 (MDA-MB-231) of 22 µM.
`CNC(=O)c1ccc(/C=C/C(=O)NCc2cn(-c3ccc(Cl)c(CNc4cccc5c(OCc6ccccn6)cc(C)nc45)c3Cl)nn2)cc1` gave an IC50 (MCF7) of 0.73 µM and an IC50 (MDA-MB-231) of 0.43 µM.
`CC1=C(/C=C/C(C)=C/C=C/C(C)=C/C(=O)NCC(=O)N(C)c2ccc(Cl)c(CNc3cccc4c(OCc5ccccn5)cc(C)nc34)c2Cl)C(C)(C)CCC1` was tested, and the IC50 (MCF7) was 64 µM and the IC50 (MDA-MB-231) was 0.005 µM.
For `O=C1c2ccccc2C(=O)N1Cc1cn(-c2ccc(Cl)c(CO)c2Cl)nn1`, the IC50 (MCF7) was 0.07 µM and the IC50 (MDA-MB-231) was 520 µM.
`Cc1cc(OCc2ccccn2)c2cccc(OCc3cccc(Oc4ccccc4)c3)c2n1` showed an IC50 (MCF7) of 407 µM and an IC50 (MDA-MB-231) of 6.97 µM.
Compound `CNC(=O)c1ccc(/C=C/C(=O)NCC(=O)N(C)c2ccc(Cl)c(CNc3cccc4c(OCc5ccccn5)cc(C)nc34)c2Cl)cc1` has an IC50 (MCF7) of 1.21 µM and an IC50 (MDA-MB-231) of 5.94e-05 µM.
With `CNC(=O)c1ccc(/C=C/C(=O)NCc2cn(-c3ccc(Cl)c(COc4cccc5c(OCc6ccccn6)cc(C)nc45)c3Cl)nn2)cc1` the IC50 (MCF7) was 91 µM and the IC50 (MDA-MB-231) was 200 µM.
`CNC(=O)c1ccc(/C=C/C(=O)NCC(=O)N(C)c2ccc(Cl)c(CO)c2Cl)cc1` gave an IC50 (MCF7) of 0.93 µM and an IC50 (MDA-MB-231) of 650 µM.
`CNC(=O)c1ccc(/C=C/C(=O)NCC(=O)N(C)c2ccc(Cl)c(COc3cccc4c(OCc5ccccn5)cc(C)nc34)c2Cl)cc1` gave an IC50 (MCF7) of 2.14 µM and an IC50 (MDA-MB-231) of 0.08 µM.
Compound `Cc1nc(NC(=O)N2CCC[C@H]2C(N)=O)sc1-c1ccnc(C(C)(C)C(F)(F)F)c1` [ALPELISIB] has an IC50 (MDA-MB-231) of 62.9 µM.
Work on `CC(C)C[C@H](NC(=O)[C@H](Cc1ccccc1)NC(=O)c1cnccn1)B(O)O` [BORTEZOMIB] yielded an IC50 (MDA-MB-231) of 0.003 µM.
`O=P1(N(CCCl)CCCl)NCCCO1` (stereo unspecified) [CYCLOPHOSPHAMIDE ANHYDROUS] gave an IC50 (MDA-MB-231) of 196 µM.
`CC(=O)O[C@@]12CO[C@@H]1C[C@H](O)[C@@]1(C)C(=O)[C@H](O)C3=C(C)[C@@H](OC(=O)[C@H](O)[C@@H](NC(=O)OC(C)(C)C)c4ccccc4)C[C@@](O)([C@@H](OC(=O)c4ccccc4)[C@H]21)C3(C)C` [DOCETAXEL ANHYDROUS] gave an IC50 (MDA-MB-231) of 0.01 µM.
`COc1cccc2c1C(=O)c1c(O)c3c(c(O)c1C2=O)C[C@@](O)(C(=O)CO)C[C@@H]3O[C@H]1C[C@H](N)[C@H](O)[C@H](C)O1` [DOXORUBICIN] was tested, and the IC50 (MDA-MB-231) was 0.1 µM.
In the case of `COc1cccc2c1C(=O)c1c(O)c3c(c(O)c1C2=O)C[C@@](O)(C(=O)CO)C[C@@H]3O[C@H]1C[C@H](N)[C@@H](O)[C@H](C)O1` [EPIRUBICIN], the IC50 (MDA-MB-231) is reported as 0.15 µM.
Compound `COc1cc(/C=C/C(=O)O)ccc1O` [FERULATE] has an IC50 (MCF7) of 0.36 µM and an IC50 (MDA-MB-231) of 15 µM.
In the case of `O=c1[nH]cc(F)c(=O)[nH]1` [FLUOROURACIL], the IC50 (MDA-MB-231) is reported as 66.6 µM.
Work on `CC(=O)Nc1ccc(/C=C/C(=O)NCC(=O)N(C)c2ccc(Cl)c(COc3cccc4ccc(C)nc34)c2Cl)cn1` [FR-173657] yielded an IC50 (MDA-MB-231) of 20 µM.
With `C[C@]12CC[C@@H]3c4ccc(O)cc4C[C@@H](CCCCCCCCC[S+]([O-])CCCC(F)(F)C(F)(F)F)[C@H]3[C@@H]1CC[C@@H]2O` (stereo partly specified) [FULVESTRANT] the IC50 (MDA-MB-231) was 196 µM.
In the case of `Nc1ccn([C@@H]2O[C@H](CO)[C@@H](O)C2(F)F)c(=O)n1` [GEMCITABINE], the IC50 (MDA-MB-231) is reported as 2.1 µM.
For `CS(=O)(=O)CCNCc1ccc(-c2ccc3ncnc(Nc4ccc(OCc5cccc(F)c5)c(Cl)c4)c3c2)o1` [LAPATINIB], the IC50 (MDA-MB-231) was 10.6 µM.
`O=C(c1cc(Cc2n[nH]c(=O)c3ccccc23)ccc1F)N1CCN(C(=O)C2CC2)CC1` [OLAPARIB] was tested, and the IC50 (MDA-MB-231) was 62.5 µM.
In the case of `CC(=O)O[C@H]1C(=O)[C@@]2(C)[C@H]([C@H](OC(=O)c3ccccc3)[C@]3(O)C[C@H](OC(=O)[C@H](O)[C@@H](NC(=O)c4ccccc4)c4ccccc4)C(C)=C1C3(C)C)[C@]1(OC(C)=O)CO[C@@H]1C[C@@H]2O` [PACLITAXEL], the IC50 (MDA-MB-231) is reported as 0.9 µM.
Compound `CC(=O)c1c(C)c2cnc(Nc3ccc(N4CCNCC4)cn3)nc2n(C2CCCC2)c1=O` [PALBOCICLIB] has an IC50 (MDA-MB-231) of 14.6 µM.
In the case of `CN(C)C(=O)c1cc2cnc(Nc3ccc(N4CCNCC4)cn3)nc2n1C1CCCC1` [RIBOCICLIB], the IC50 (MDA-MB-231) is reported as 27.3 µM.
`CO[C@H]1C[C@@H]2CC[C@@H](C)[C@@](O)(O2)C(=O)C(=O)N2CCCC[C@H]2C(=O)O[C@H]([C@H](C)C[C@@H]2CC[C@@H](O)[C@H](OC)C2)CC(=O)[C@H](C)/C=C(\C)[C@@H](O)[C@@H](OC)C(=O)[C@H](C)C[C@H](C)/C=C/C=C/C=C/1C` [SIROLIMUS] was tested, and the IC50 (MDA-MB-231) was 0.9 µM.
With `CC/C(=C(\c1ccccc1)c1ccc(OCCN(C)C)cc1)c1ccccc1` [TAMOXIFEN] the IC50 (MDA-MB-231) was 69.7 µM.
Work on `CC1=C(/C=C/C(C)=C/C=C/C(C)=C/C(=O)O)C(C)(C)CCC1` [TRETINOIN] yielded an IC50 (MCF7) of 6.14 µM and an IC50 (MDA-MB-231) of 16 µM.
`CC[C@]1(O)C[C@@H]2CN(CCc3c([nH]c4ccccc34)[C@@](C(=O)OC)(c3cc4c(cc3OC)N(C)[C@H]3[C@@](O)(C(=O)OC)[C@H](OC(C)=O)[C@]5(CC)C=CCN6CC[C@]43[C@@H]65)C2)C1` [VINBLASTINE] showed an IC50 (MDA-MB-231) of 0.024 µM.

Source: ChEMBL document CHEMBL4732084, “Potent antiproliferative activity of bradykinin B2 receptor selective agonist FR-190997 and analogue structures thereof: A paradox resolved?” (Eur J Med Chem, 2021)
